# Source: PubChem (The Scripps Research Institute Molecular Screening Center)
# ARFGAP1 inh – rat ARFGAP1 inhibition; AID 651572; Q62848; inhibition, % at 16.5 µM; Arfgap1-stimulated ARF1 GTP hydrolysis, GDP FP detection; 0.26% of 360,000 active;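 active = inhibition above a per-plate limit, mean inhibition of low control wells plus 3 SD, cut at about 25% in these data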;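 also: 0% = DMSO wells with enzyme and 100% = wells lacking Arfgap1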
#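 Assay system: Rat Arfgap1 GAP domain (His6, aa 1-136), purified enzyme | Buffer or medium: HEPES 25 mM pH 7.5, NaCl 150 mM, MgCl2, DTT | Schedule: GTP hydrolysis reaction 2 h at 25 °C | Signal: FP of antibody-bound GDP Alexa 633 tracer, ex 620/em 688 nm | Measure: Percent inhibition of Arfgap1-stimulated GTP hydrolysis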
# TDP2 inh – TDP2 (human) inhibition, absorbance primary screen. O95551. recombinant TDP2, T5PNP hydrolysis, p-nitrophenol absorbance 415 nm. inhibition, % at 12.8 µM. 0.34% of 370,000 active. AID 720702;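 active = inhibition above the mean of all tested compounds plus 3 SD, set per campaign, cut at about 25% in these data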;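 also: 0% = DMSO with enzyme and 100% = buffer with substrate but no TDP2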
#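 test system = human TDP2 enzyme | input = TDP2 enzyme at 120 nM final | medium = 50 mM Tris-HCl pH 7.5 with Mg2+, KCl, DTT, BSA | also added = T5PNP substrate, 5 mM | times = 2 h at 37 °C | technique = epi absorbance | benchmarks = high control without enzyme, low control DMSO plus TDP2 | replication = each compound tested once, singlicate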
# LEDGF integ inh – blocks HIV-1 LEDGF/p75-dependent DNA integration; 0.64% of 370,000 active; TR-FRET IN-LEDGF/p75 DNA integration, Eu/Cy5; AID 743269; inhibition, % at 3.7 µM;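 active = inhibition above the screen-wide mean plus 3 SD, cut at about 13% in these data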;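 also: signal is the Cy5 over europium emission ratio at 671 and 618 nm; 0% = plate median of compound wells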
# UHRF1 binding – UHRF1 methyl-DNA binding inhibition. inhibition, % at 4.4 µM. Q96T88. UHRF1 binding to methylated oligo, TR-FRET. 0.75% of 370,000 active; in the data active = inhibition above about 21%;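 also: UHRF1 SRA domain binding a hemimethylated CpG hairpin DNA probe; 0% = median of test compound wells and 100% = reference inhibitor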
# MBD2 DNA inh – blocks human MBD2 binding to methylated DNA. Q9UBB5. inhibition, % at 4.4 µM. TR-FRET, MBD2 binding to methylated oligonucleotide. 0.31% of 370,000 active; in the data active = inhibition above about 13%
# ASAP1 GAP inh – inhibitors of human ASAP1 ArfGAP activity; 0.19% of 360,000 active; ASAP1-stimulated ARF1 GTP hydrolysis, GDP FP detection; inhibition, % at 16.5 µM; Q9ULH1; AID 624377; in the data active = inhibition above about 25%;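 also: 0% = vehicle with enzyme and substrate and 100% = no enzyme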
# Target sequence (Q9ULH1 325-724 limits assumed): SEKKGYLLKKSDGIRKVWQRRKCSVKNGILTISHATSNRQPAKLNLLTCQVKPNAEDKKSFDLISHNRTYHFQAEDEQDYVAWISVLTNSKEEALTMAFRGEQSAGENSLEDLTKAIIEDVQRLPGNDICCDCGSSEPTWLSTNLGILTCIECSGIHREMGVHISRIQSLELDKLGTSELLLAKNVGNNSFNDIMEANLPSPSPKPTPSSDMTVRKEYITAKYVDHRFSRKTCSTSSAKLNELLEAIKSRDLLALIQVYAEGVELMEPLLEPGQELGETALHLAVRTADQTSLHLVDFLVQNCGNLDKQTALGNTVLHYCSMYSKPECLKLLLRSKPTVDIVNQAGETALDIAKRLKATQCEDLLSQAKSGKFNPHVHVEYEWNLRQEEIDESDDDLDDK
# * marks the source's active call; other numbers are inactive results; nt = no result shown; ! = not active in a repeat. Sampled rows, rich in hits. Any-hit rate of the full collection: about 2%.
SMILES,ARFGAP1 inh,TDP2 inh,LEDGF integ inh,UHRF1 binding,MBD2 DNA inh,ASAP1 GAP inh
Cc1cccc(CSC2=NCCN2C(=O)c2ccc(Br)o2)c1,-4,6,2,46*,-5,4
O=C(CSc1nc2ccccc2s1)N1CCCCC1,6,11,2,42*,-5,7
CCn1c(SCc2ccccc2Cl)nnc1-c1ccccc1OC,nt,-2,-3,6,-1,nt
CC1CCN(S(=O)(=O)c2ccc3c(c2)N(CC(=O)NCc2cccnc2)C(=O)CS3)CC1,5,6,1,22*,8,-1
O=C(Nc1cccc(Cl)c1)OC1CCC12CCC(c1ccccc1)CC2 (centres undefined),nt,5,4,-2,-7,nt
CC(CN1CCCCC1)C(=O)NN (centres undefined),8,-2,3,21*,4,-6
C[C@@H]1O[C@@H](O[C@H]2[C@H](O)[C@@H](O)[C@H](Oc3c(-c4ccc(O)c(O)c4)oc4cc(O)cc(O)c4c3=O)O[C@@H]2CO)[C@H](O)[C@H](O)[C@H]1O,4,-3,7,8,2,-5
Cc1ccc(C(=O)Nc2ccc(N3CCN(C(=O)c4ccco4)CC3)cc2)cc1,22,0,-5,5,2,8
COc1ccccc1NC(=S)NCc1cccnc1,12,-6,0,1,-1,-2
Cc1ccc(C(C(=O)NCc2ccc(F)cc2)N(CCCO)C(=O)C2COc3ccccc3O2)o1 (centres undefined),0,-2,1,23*,5,-1
COc1ccc(N2CCN(CCNS(=O)(=O)c3ccccc3[N+](=O)[O-])CC2)cc1,nt,5,4,-4,1,nt
Cn1nc(CC(=O)NC2CCCCCCCCCCC2)c2ccccc2c1=O,-2,-6,0,-4,-3,4
COc1ccc(NC2=C(C(C)=O)C(c3ccccc3)C(C(C)=O)C(C)(O)C2)cc1 (centres undefined),-1,0,-3,61*,1,-12
CC1=C(C#N)C2(O)C(=O)c3ccccc3C2(O)N1 (centres undefined),-2,-12,-10,3,4,-3
O=C(C1CCCN1S(=O)(=O)c1ccc(F)cc1)N1CCc2ccccc2C1 (centres undefined),nt,4,-3,4,3,nt
O=C(Oc1c(CN2CCOCC2)cc(Cl)c2cccnc12)c1ccccc1F,8,-8,-4,22*,13,-7
CN(Cc1ccco1)S(=O)(=O)c1cc(F)ccc1CN1C(=O)c2cccnc2C1=O,10,19,-1,24*,9,1
CC(=NN1CCN(Cc2ccccc2Cl)CC1)c1ccc(O)cc1,nt,-9,3,2,3,nt
CCOC(=O)c1oc2ccc(CNC(C)(C)C)c(Cl)c2c1C,6,-13,3,97*,-3,16
COc1cccc(C2C(C(=O)Nc3ccccc3)=C(C)N=c3s/c(=C/c4ccc(OCC(=O)O)cc4)c(=O)n32)c1 (centres undefined),-8,8,4,-5,-5,4
CC(C)N1CCc2c(sc(NC(=O)C(F)(F)F)c2-c2nc3ccccc3s2)C1,nt,-4,-4,-50,-5,nt
CC1CC(C)CN(C(=O)c2cc3cc(Br)cc(Br)c3o2)C1 (centres undefined),-4,-17,-6,47*,3,7
O=C1CC(Nc2ccc(N3CCOCC3)cc2)C(=O)N1Cc1ccccc1 (centres undefined),4,15,22*,0,-3,1
CC(C)CC(=O)NCCCCc1ccccc1,-1,5,3,21*,-2,-14
CCCCC(=O)N[C@H]1CC[C@@]23CCCN2C(=O)CCC[C@H]3[C@H]1C,nt,3,1,-1,2,nt
CCCCCCSc1ccc(-c2nc3ccc(Cl)cn3c2NCCCC)cc1OC,12,4,-2,-1,4,-1
